Measurements taken from ChEMBL document CHEMBL4038317, “Discovery of a Benzamide Derivative That Protects Pancreatic β-Cells against Endoplasmic Reticulum Stress” (J Med Chem, 2017).
Activity calls are given as the source filed them. No cut-off for these calls is given here.

How the values were obtained:
[1] = system: INS1; experiment: Cytoprotective activity in rat INS-1 cells assessed as protection against tunicamycin-induced ER stress-mediated reduction in cell viability after 3 days by CellTiter-Glo assay relative tunicamycin; assay type: functional; details: INS1, 72 h
Method in brief: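 INS-1 cells, 3×10^3 per well, were co-treated with tunicamycin 0.1 μg/mL and compound for 72 h. Viability was read as intracellular ATP by luminescence and expressed as fold of no-tunicamycin cells. EC50 and maximum activity were taken as the increase in viability versus tunicamycin alone. Triplicate wells, three independent experiments.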

[2] = system: INS1; experiment: Cytoprotective activity in rat INS-1 cells assessed as protection against tunicamycin-induced ER stress-mediated reduction in cell viability after 3 days by CellTiter-Glo assay; details: INS1, 72 h
[3] = molecular target: T1, Cyclic AMP-dependent transcription factor ATF-6 alpha (Rattus norvegicus) (UniProt G3V909); experiment: Inhibition of tunicamycin ER stress-induced ATF6 activation in rat INS-1 cells assessed as suppression of increase in Bip mRNA levels up to 10 uM after 8 hrs by qRT-PCR analysis; assay type: cell-based
T1 sequence (whole entry): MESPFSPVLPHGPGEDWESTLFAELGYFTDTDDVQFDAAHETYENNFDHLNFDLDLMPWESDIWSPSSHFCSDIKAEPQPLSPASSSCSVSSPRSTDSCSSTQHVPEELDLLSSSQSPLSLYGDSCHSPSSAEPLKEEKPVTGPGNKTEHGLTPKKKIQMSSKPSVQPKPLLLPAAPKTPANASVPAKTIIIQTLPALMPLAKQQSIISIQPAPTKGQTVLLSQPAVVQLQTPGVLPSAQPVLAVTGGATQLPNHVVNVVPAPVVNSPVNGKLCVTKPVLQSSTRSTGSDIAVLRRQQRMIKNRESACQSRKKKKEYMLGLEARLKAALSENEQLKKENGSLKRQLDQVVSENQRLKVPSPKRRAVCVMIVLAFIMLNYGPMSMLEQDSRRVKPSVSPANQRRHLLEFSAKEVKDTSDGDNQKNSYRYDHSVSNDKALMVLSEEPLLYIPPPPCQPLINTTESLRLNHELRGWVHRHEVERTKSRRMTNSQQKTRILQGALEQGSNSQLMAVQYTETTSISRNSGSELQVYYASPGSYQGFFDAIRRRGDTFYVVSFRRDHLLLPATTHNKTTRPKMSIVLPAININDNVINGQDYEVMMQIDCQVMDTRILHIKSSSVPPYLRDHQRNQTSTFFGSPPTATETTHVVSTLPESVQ
Method in brief: (§1)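 INS-1 cells, 4×10^5 per well, were exposed to tunicamycin 0.1 μg/mL with compound or DMSO for 8 h. qRT-PCR for ATF4, CHOP, Bip, GRP94, or spliced XBP1 using splicing-specific primers. Values were normalized to cyclophilin A by ΔΔCt and given as fold over untreated control. Triplicate wells, 3 independent experiments.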

[4] = molecular target: T1, Cyclic AMP-dependent transcription factor ATF-6 alpha (Rattus norvegicus); experiment: Inhibition of tunicamycin ER stress-induced ATF6 activation in rat INS-1 cells assessed as suppression of increase in […] mRNA levels up to 10 uM after 8 hrs by qRT-PCR analysis; assay type: cell-based; method in brief: as §1
[5] = molecular target: T2, Eukaryotic translation initiation factor 2-alpha kinase 3 (Rattus norvegicus) (UniProt Q9Z1Z1); experiment: Inhibition of tunicamycin ER stress-induced PERK activation in rat INS-1 cells assessed as suppression of tunicamycin-induced increase in CHOP protein levels up to 10 uM after 8 hrs by Western blot analysis; assay type: cell-based
T2 sequence (whole entry): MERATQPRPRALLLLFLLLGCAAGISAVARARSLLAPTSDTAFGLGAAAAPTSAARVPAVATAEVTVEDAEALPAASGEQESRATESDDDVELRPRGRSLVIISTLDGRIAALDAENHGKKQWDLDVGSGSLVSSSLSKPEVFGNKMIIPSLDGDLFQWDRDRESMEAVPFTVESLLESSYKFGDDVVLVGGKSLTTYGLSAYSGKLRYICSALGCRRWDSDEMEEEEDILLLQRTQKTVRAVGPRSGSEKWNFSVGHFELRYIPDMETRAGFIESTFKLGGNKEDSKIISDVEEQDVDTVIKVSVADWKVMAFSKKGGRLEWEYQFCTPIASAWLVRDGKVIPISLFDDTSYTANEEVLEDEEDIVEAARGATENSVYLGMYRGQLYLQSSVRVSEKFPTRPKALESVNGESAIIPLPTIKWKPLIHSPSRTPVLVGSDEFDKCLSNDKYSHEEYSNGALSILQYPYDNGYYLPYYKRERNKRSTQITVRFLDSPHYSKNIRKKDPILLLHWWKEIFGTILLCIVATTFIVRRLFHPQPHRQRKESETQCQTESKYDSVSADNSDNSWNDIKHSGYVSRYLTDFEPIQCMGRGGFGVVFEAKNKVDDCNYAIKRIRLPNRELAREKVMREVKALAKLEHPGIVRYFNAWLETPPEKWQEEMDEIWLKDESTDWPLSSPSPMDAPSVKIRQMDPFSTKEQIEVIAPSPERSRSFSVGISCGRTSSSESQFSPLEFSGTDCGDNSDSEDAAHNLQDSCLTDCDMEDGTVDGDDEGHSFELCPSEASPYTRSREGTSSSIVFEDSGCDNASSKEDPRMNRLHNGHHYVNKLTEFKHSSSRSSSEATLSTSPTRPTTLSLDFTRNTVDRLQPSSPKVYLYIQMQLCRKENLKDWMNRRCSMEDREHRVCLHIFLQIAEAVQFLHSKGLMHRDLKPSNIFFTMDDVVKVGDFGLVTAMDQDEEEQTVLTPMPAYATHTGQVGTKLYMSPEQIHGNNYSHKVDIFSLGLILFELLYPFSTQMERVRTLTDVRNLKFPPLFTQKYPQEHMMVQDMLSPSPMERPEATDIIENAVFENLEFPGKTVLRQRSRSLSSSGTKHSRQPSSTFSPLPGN
Method in brief: (§2)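 INS-1 cells were exposed to tunicamycin 0.1 μg/mL with compound or DMSO for 8 h. Lysates were immunoblotted for ATF4 and CHOP (1:1000). Bands were quantified by densitometry and normalized to α-tubulin; 3 independent experiments.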

[6] = molecular target: T2, Eukaryotic translation initiation factor 2-alpha kinase 3 (Rattus norvegicus); experiment: Inhibition of tunicamycin ER stress-induced PERK activation in rat INS-1 cells assessed as suppression of tunicamycin-induced increase in ATF4 protein levels up to 10 uM after 8 hrs by Western blot analysis; assay type: cell-based; method in brief: as §2

`O=C(NCCc1ccccc1)c1cccc(F)c1` was tested, and the Emax [1] was < 0%.

In the case of `C#CCOc1ccc(C(=O)NCCc2ccccc2)cc1`, the Emax [1] is reported as 54% and the EC50 [2] is reported as > 30 µM.

Work on `O=C(NCCc1ccccc1)c1ccc(Cl)c(Cl)c1` yielded an Emax [1] of 42% and an EC50 [2] of 17 µM.

With `COc1ccc(CCNC(=O)c2ccc3c(c2)OCCO3)cc1` the Emax [1] was 26% and the EC50 [2] was > 30 µM.

Work on `O=C(NCc1cccc(Br)c1)c1ccc(CN2CCCCC2)cc1` yielded an Emax [1] of 81% and an EC50 [2] of 4.9 µM.

With `O=C(NCCc1ccc(Cl)c(Cl)c1)c1ccc(CN2CCCCC2)cc1` the Emax [1] was 71% and the EC50 [2] was 24 µM.

`O=C(NCc1ccc(Cl)c(Cl)c1)c1ccc2c(c1)OCCO2` gave an Emax [1] of 68% and an EC50 [2] of 3.6 µM.

`Cc1ccc(C(=O)NCCc2ccccc2)cc1` was tested, and the Emax [1] was 25% and the EC50 [2] was 20 µM.

`O=C(NCCc1ccc(F)cc1)c1ccc2c(c1)OCCO2` was tested, and the Emax [1] was 50% and the EC50 [2] was 21 µM.

With `O=C(NCCc1ccccc1)c1cccc([N+](=O)[O-])c1` the Emax [1] was < 0%.

`O=C(NCc1ccccc1Cl)c1ccc2c(c1)OCCO2` showed an Emax [1] of 43% and an EC50 [2] of 25 µM.

Work on `O=C(NCc1cccc(Br)c1)c1ccc2c(c1)OCCO2` yielded an Emax [1] of 69% and an EC50 [2] of 5.5 µM.

For `COc1ccc(CNC(=O)c2cccc(CN3CCCCC3)c2)cc1`, the Emax [1] was 93% and the EC50 [2] was 1.12 µM.

With `O=C(NCc1cccc(C(F)(F)F)c1)c1cccc(CN2CCCCC2)c1` the Emax [1] was 91% and the EC50 [2] was 0.25 µM.

`O=C(NCc1ccccc1)c1cccc(CN2CCCCC2)c1` showed an Emax [1] of 95% and an EC50 [2] of 0.35 µM.

`O=C(NCCc1ccccc1)c1ccc2c(c1)OCCO2` showed an Emax [1] of 47% and an EC50 [2] of 19 µM.

`O=C(NCCc1ccccc1)c1ccc(CN2CCCC2)cc1` showed an Emax [1] of 31% and an EC50 [2] of 11 µM.

Work on `O=C(NCCc1cccc(Cl)c1)c1ccc2c(c1)OCO2` yielded an Emax [1] of 41% and an EC50 [2] of 25 µM.

Work on `O=C(NCc1ccccc1Cl)c1cccc(CN2CCCCC2)c1` yielded an Emax [1] of 93% and an EC50 [2] of 2.04 µM.

Molecule `O=C(NCc1ccccc1Br)c1ccc2c(c1)OCCO2` has an Emax [1] of 38% and an EC50 [2] of 25 µM.

Molecule `COc1cccc(CNC(=O)c2cccc(CN3CCCCC3)c2)c1` has an Emax [1] of 92% and an EC50 [2] of 0.96 µM.

For `COc1ccc(C(=O)NCCc2ccccc2)cc1C`, the Emax [1] was 56% and the EC50 [2] was 15 µM.

In the case of `COc1ccc(C(=O)NCCc2cccc(Cl)c2)cc1OC`, the Emax [1] is reported as 46% and the EC50 [2] is reported as 24 µM.

Work on `O=C(NCCc1ccccc1)c1ccc(F)c(F)c1F` yielded an Emax [1] of 23% and an EC50 [2] of 9.9 µM.

Molecule `O=C(NCCc1ccccc1)c1ccc(CN2CCCCC2)cc1` has an Emax [1] of 87% and an EC50 [2] of 21 µM.

Molecule `O=C(NCc1ccccc1Cl)c1ccc(CN2CCCCC2)cc1` has an Emax [1] of 87% and an EC50 [2] of 13 µM.

`O=C(NCc1ccc(Cl)cc1)c1ccc2c(c1)OCCO2` was tested, and the Emax [1] was 69% and the EC50 [2] was 2.8 µM.

`O=C(NCc1ccc(Cl)cc1)c1ccccc1CN1CCCCC1` was tested, and the Emax [1] was 73% and the EC50 [2] was 6.9 µM.

`O=C(NCc1ccc(Cl)cc1)c1ccc(CN2CCCCC2)cc1` showed an Emax [1] of 77% and an EC50 [2] of 9.5 µM.

With `O=C(NCCc1cccc(Cl)c1)c1ccc2c(c1)OCCO2` the Emax [1] was 42% and the EC50 [2] was 21 µM.

In the case of `O=C(NCc1ccc(Cl)c(Cl)c1)c1ccc(CN2CCCCC2)cc1`, the Emax [1] is reported as 78% and the EC50 [2] is reported as 1.8 µM.

In the case of `Nc1cccc(C(=O)NCCc2ccccc2)c1`, the Emax [1] is reported as < 0%.

Molecule `Cc1ccccc1C(=O)NCCc1ccccc1` has an Emax [1] of 6%.

In the case of `CCOc1cccc(C(=O)NCCc2ccccc2)c1`, the Emax [1] is reported as 49% and the EC50 [2] is reported as 26 µM.

With `COc1ccc(CCNC(=O)c2ccc3c(c2)OCCO3)cc1OC` the inhibition [3] was “inactive”, the Emax [1] was 5% and the inhibition [4] was “inactive”. The EC50 [2] was > 30 µM, the inhibition [5] was “inactive” and the inhibition [6] was “inactive”.

In the case of `O=C(NCCc1ccccc1)c1cc(F)c(F)c(F)c1F`, the Emax [1] is reported as < 0%.

`O=C(NCCc1ccc(Cl)cc1)c1ccc(CN2CCCCC2)cc1` showed an Emax [1] of 82% and an EC50 [2] of 21 µM.

Molecule `O=C(NCc1cccc(Cl)c1)c1ccc2c(c1)OCCO2` has an Emax [1] of 57% and an EC50 [2] of 9.5 µM.

Work on `O=C(NCc1ccc(Cl)cc1)c1cccc(CN2CCCCC2)c1` yielded an Emax [1] of 93% and an EC50 [2] of 0.24 µM.

With `O=C(NCc1cccc(Cl)c1)c1ccc(CN2CCCCC2)cc1` the Emax [1] was 80% and the EC50 [2] was 2.2 µM.

`CC(C)Sc1ccccc1C(=O)NCCc1ccccc1` was tested, and the Emax [1] was 30% and the EC50 [2] was > 30 µM.

Work on `CN(C)S(=O)(=O)c1ccc(C(=O)NCCc2ccccc2)cc1` yielded an Emax [1] of 37% and an EC50 [2] of 19 µM.

With `COc1ccccc1CCNC(=O)c1ccc2c(c1)OCCO2` the Emax [1] was 29% and the EC50 [2] was > 30 µM.

Molecule `O=C(NCCc1ccc(Cl)cc1)c1ccc2c(c1)OCCO2` has an Emax [1] of 51% and an EC50 [2] of 15 µM.

`O=C(NCc1cccc(Cl)c1)c1cccc(CN2CCCCC2)c1` gave an Emax [1] of 90% and an EC50 [2] of 0.41 µM.

`CS(=O)(=O)Nc1cccc(C(=O)NCCc2ccccc2)c1` was tested, and the Emax [1] was 24% and the EC50 [2] was 25 µM.
